Experiment [1] deals with Mycobacterium tuberculosis. Put plainly: Antimycobacterial activity against Mycobacterium tuberculosis H37Rv ATCC 27294 after 21 days by agar proportion method. Type of experiment: functional. Particulars: 504 h. The procedure, abridged:
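Agar proportion method on Middlebrook 7H10 with glycerol and OADC, compounds added from DMSO solutions at […]. H37Rv was grown in 7H9 broth at 37 °C for 4–7 days and adjusted to McFarland no. 1. The 10^-2 and 10^-4 dilutions were the inocula. MIC was read after 21 days at 37 °C under 5–7% CO₂.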

Experiment [2] can be described thus: Antagonist activity at calcium channel in guinea pig ileum assessed as inhibition of KCl-induced contraction of ileal longitudinal smooth muscle pretreated 15 mins before KCl challenge. Type of experiment: functional, tissue-based. Particulars: Cavia porcellus.

≈ marks a conversion by molar mass, not a printed value. Bounds are passed on as bounds.

In the case of `CCN(CC)C(=O)C1=C(C)NC(C)=C(C(=O)OC)C1c1ncc([N+](=O)[O-])n1C` (stereo not drawn), in experiment [1], the minimum inhibitory concentration (MIC) – broadly, the lowest concentration that inhibits growth of the organism – is > 500 µM. Besides, the IC50 – broadly, the concentration that inhibits the measured activity by half – in experiment [2] came out at 32.2 µM.
Regarding `CCN(CC)C(=O)C1=C(C)NC(C)=C(C(=O)OCCCc2ccccc2)C1c1ncc([N+](=O)[O-])n1C` (stereo not drawn), in experiment [1], the MIC stood at 1 µM (≈ 0.496 µg/mL). Moreover, in experiment [2], the IC50 is 2.7 µM.
As for `CCN(CC)C(=O)C1=C(C)NC(C)=C(C(=O)OC(C)C)C1c1ncc([N+](=O)[O-])n1C` (stereo not drawn), the MIC in experiment [1] was > 500 µM. For the same compound, the half-inhibitory concentration (IC50) in experiment [2] was found to be 18.8 µM.
In experiment [1], `CCCOC(=O)C1=C(C)NC(C)=C(C(=O)N(CC)CC)C1c1ncc([N+](=O)[O-])n1C` (stereo not drawn) returned an MIC of 2 µM (≈ 0.839 µg/mL). Moreover, the 50% inhibitory concentration (IC50) in experiment [2] worked out at 12 µM.
Take `COC(=O)C1=C(C)NC(C)=C(C(=O)OC)C1c1ccccc1[N+](=O)[O-]` [NIFEDIPINE]: in experiment [2], the concentration for half-maximal inhibition (IC50) came out at 0.00107 µM.
For `CCOC(=O)C1=C(C)NC(C)=C(C(=O)N(CC)CC)C1c1ncc([N+](=O)[O-])n1C` (stereo not drawn), inhibition of growth in experiment [1] (MIC) required 250 µM (≈ 101 µg/mL). Besides, the concentration for half-maximal inhibition (IC50) in experiment [2] amounted to 29.7 µM.
Compound `NNC(=O)c1ccncc1` [ISONIAZID] came in with an MIC in experiment [1] of 1 µM (≈ 0.137 µg/mL).
Consider `CCCCOC(=O)C1=C(C)NC(C)=C(C(=O)N(CC)CC)C1c1ncc([N+](=O)[O-])n1C` (stereo not drawn), for which, in experiment [1], the MIC was 1 µM (≈ 0.434 µg/mL). Also, the IC50 in experiment [2] came out at 8.57 µM.
In experiment [1], `CCN(CC)C(=O)C1=C(C)NC(C)=C(C(=O)OCCCCc2ccccc2)C1c1ncc([N+](=O)[O-])n1C` (stereo not drawn) displayed an MIC of 2 µM (≈ 1.02 µg/mL). Moreover, the half-inhibitory concentration (IC50) in experiment [2] was determined as 3.5 µM.
The compound `CO[C@H]1/C=C/O[C@@]2(C)Oc3c(C)c(O)c4c(O)c(c(/C=N/N5CCN(C)CC5)c(O)c4c3C2=O)NC(=O)/C(C)=C\C=C\[C@H](C)[C@H](O)[C@@H](C)[C@@H](O)[C@@H](C)[C@H](OC(C)=O)[C@@H]1C` [RIFAMPIN] had a minimal inhibitory concentration (MIC) in experiment [1] of 1 µM (≈ 0.823 µg/mL).
In the case of `CCN(CC)C(=O)C1=C(C)NC(C)=C(C(=O)OCCc2ccccc2)C1c1ncc([N+](=O)[O-])n1C` (stereo not drawn), in experiment [1], the minimum inhibitory concentration (MIC) is 1 µM (≈ 0.482 µg/mL). Further, in experiment [2], the half-maximal inhibitory concentration (IC50) worked out at 2.4 µM.
On the same counts, the results for `CCN(CC)C(=O)C1=C(C)NC(C)=C(C(=O)OCc2ccccc2)C1c1ncc([N+](=O)[O-])n1C` (stereo not drawn) are 1 µM (≈ 0.468 µg/mL) and 4.2 µM.
In turn, `CCN(CC)C(=O)C1=C(C)NC(C)=C(C(=O)OCCCCCc2ccccc2)C1c1ncc([N+](=O)[O-])n1C` (stereo not drawn) came in with an MIC in experiment [1] of 2 µM (≈ 1.05 µg/mL). The IC50 in experiment [2] was 24 µM.

The values above are taken from ChEMBL document CHEMBL1152702, “Synthesis and biological evaluation of some new 1,4-dihydropyridines containing different ester substitute and diethyl carbamoyl group as anti-tubercular agents” (Bioorg Med Chem, 2009).
